Source: ChEMBL document CHEMBL3862037 (J Med Chem, 2016)

Assays:
D(2) dopamine receptor [1] = target: T1, D(2) dopamine receptor (Homo sapiens, UniProt P14416); experiment: Displacement of [3H]N-methylspiperone from human D2R expressed in HEK293 cell membranes incubated for 1 hr by radioligand binding assay
Outline: (§1)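 Membranes from HEK293 cells stably expressing human D2R (20 µg protein) or D4R (30 µg protein). Buffer: EBSS with 0.2 mM sodium metabisulfite and 0.4 nM [3H]N-methylspiperone. Test compound at 11 half-log dilutions (100 µM–100 pM or 10 µM–10 pM) in 30% DMSO vehicle. Incubated 1 h at room temperature; nonspecific binding with 10 µM butaclamol.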

D(3) dopamine receptor = D(3) dopamine receptor (Homo sapiens, UniProt P35462); experiment: Displacement of [3H]N-methylspiperone from human D3R expressed in HEK293 cell membranes incubated for 1 hr by radioligand binding assay
Sequence of D(3) dopamine receptor (P35462 whole entry): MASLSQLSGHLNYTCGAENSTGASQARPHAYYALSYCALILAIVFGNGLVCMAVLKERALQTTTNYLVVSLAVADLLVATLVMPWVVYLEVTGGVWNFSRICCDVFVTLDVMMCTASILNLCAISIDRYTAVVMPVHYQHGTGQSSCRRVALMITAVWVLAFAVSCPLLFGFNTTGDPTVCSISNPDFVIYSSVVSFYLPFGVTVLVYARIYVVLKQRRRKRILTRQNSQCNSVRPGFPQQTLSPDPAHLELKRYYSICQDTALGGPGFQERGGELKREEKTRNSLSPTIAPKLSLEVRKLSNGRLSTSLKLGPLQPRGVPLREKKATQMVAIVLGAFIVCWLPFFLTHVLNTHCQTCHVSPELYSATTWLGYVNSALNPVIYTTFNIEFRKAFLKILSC

D(4) dopamine receptor = target: T2, D(4) dopamine receptor (Homo sapiens, UniProt P21917); experiment: Displacement of [3H]N-methylspiperone from human D4R expressed in HEK293 cell membranes incubated for 1 hr by radioligand binding assay; outline: as §1
T2 sequence (P21917 whole entry): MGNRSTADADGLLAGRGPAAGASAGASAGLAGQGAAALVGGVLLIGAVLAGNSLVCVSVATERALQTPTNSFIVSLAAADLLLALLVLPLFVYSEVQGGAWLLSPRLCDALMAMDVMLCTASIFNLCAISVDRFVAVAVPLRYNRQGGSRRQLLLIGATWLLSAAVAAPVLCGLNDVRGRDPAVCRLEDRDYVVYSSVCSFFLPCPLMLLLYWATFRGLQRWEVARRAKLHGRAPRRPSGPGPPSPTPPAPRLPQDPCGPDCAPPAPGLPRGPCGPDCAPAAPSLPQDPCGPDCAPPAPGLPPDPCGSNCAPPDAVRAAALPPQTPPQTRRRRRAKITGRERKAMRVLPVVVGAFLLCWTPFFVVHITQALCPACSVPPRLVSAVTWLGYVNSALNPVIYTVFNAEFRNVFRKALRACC

D(2) dopamine receptor [2] = target: T1, D(2) dopamine receptor; experiment: Antagonist activity at DRD2 (unknown origin) expressed in HEK293T cells transfected with Galphai1-RLuc8 and gamma2-GFP10 assessed as inhibition of quinpirole-induced Gi1 activation pre-incubated with quinpirole for 10 mins before compound incubation for 10 mins by BRET assay; assay type: cell-based, HEK-293T
Outline: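 HEK-293T cells co-transfected with Flag-tagged D2 receptor, RLuc8-fused Gαi1, GFP10-fused Gγ and untagged Gβ, using constant total plasmid DNA at various partner ratios. Cells preincubated 10 min with 1 µM quinpirole, then 10 min with test compound. Read-out: BRET as fluorescence at 535 nm after 5 µM coelenterazine 400a.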

[3] = Displacement of [3H]WIN35,428 from human DAT Y156F mutant expressed in COS7 cell membranes incubated for >90 mins by radioligand binding assay; details: cos-7
[4] = target: T3, Sodium-dependent dopamine transporter (Homo sapiens, UniProt Q01959); experiment: Displacement of [3H]WIN35,428 from wild type human DAT expressed in COS7 cell membranes incubated for >90 mins by radioligand binding assay; set-up: species or system COS-7
T3 sequence (Q01959 whole entry): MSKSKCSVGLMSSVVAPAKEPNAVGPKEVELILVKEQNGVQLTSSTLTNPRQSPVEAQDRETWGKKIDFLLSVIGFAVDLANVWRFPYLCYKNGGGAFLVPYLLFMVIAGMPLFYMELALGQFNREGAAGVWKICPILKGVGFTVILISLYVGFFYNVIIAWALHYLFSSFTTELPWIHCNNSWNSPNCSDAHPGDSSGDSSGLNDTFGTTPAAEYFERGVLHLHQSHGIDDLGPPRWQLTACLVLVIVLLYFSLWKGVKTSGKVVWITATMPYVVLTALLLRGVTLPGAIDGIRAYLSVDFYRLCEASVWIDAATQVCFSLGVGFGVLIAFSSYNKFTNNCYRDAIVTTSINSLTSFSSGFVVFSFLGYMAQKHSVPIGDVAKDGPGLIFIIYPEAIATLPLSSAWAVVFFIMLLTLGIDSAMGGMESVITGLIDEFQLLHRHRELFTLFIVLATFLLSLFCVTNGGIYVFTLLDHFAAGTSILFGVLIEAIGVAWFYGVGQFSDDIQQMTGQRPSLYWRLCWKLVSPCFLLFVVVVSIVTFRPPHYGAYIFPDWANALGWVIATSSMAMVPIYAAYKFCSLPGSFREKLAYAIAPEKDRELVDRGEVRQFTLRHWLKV

[5] = target: T3, Sodium-dependent dopamine transporter; experiment: Inhibition of DAT (unknown origin) expressed in COS7 cells assessed as reduction in [3H]DA uptake incubated for 5 mins by beta-scintillation counting method; assay type: cell-based, COS-7
[6] = Stability in mouse liver microsomes assessed as half life at 10 uM in presence of NADPH regenerating system by LC/MS/MS method; assay type: ADME; details: for half-life at 10 µM: liver microsomes
Outline: (§2)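 Mouse liver microsomes (0.5 mg/mL) in 100 mM potassium phosphate pH 7.4 with NADPH regenerating system. Compound at 10 µM final; testosterone as positive control. Parent compound loss followed over time by LC/MS/MS on a C18 column with formic acid/acetonitrile gradient.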

[7] = Stability in mouse liver microsomes assessed as compound remaining at 10 uM in absence of NADPH regenerating system measured after 60 mins by LC/MS/MS method; assay type: ADME, microsome; details: read-out: Stability
[8] = Stability in mouse liver microsomes assessed as compound remaining at 10 uM in presence of NADPH regenerating system measured at 60 mins by LC/MS/MS method; assay type: ADME; details: read-out: Stability; outline: as §2
[9] = Induction of locomotor activity in C57BL/6J mouse assessed as increase in traveled distance every 10 mins at 10 mg/kg, ip; assay type: organism-based; details: in vivo
[10] = Induction of locomotor activity in C57BL/6J mouse assessed as increase in traveled distance every 10 mins at 10 to 30 mg/kg, ip; assay type: organism-based; details: in vivo
[11] = Stability in mouse liver microsomes assessed as compound remaining at 10 uM in presence of NADPH regenerating system measured up to 70 mins by LC/MS/MS method; assay type: ADME; details: read-out: Stability
[12] = Induction of locomotor activity in C57BL/6J mouse assessed as increase in traveled distance every 10 mins at 3 and 10 mg/kg, ip; assay type: organism-based; details: in vivo

T1 sequence (P14416 whole entry): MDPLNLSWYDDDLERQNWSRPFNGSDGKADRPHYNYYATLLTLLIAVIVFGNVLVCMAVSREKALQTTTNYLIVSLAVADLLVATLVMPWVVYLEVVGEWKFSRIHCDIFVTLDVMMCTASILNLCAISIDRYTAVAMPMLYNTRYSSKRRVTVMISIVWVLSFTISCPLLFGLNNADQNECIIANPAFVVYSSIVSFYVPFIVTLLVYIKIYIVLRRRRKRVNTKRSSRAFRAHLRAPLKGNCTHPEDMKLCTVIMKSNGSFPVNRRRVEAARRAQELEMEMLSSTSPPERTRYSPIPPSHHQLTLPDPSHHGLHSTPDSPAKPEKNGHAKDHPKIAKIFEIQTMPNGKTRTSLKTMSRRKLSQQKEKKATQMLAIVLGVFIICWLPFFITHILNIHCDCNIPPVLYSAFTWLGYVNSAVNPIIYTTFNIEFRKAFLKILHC

Row | SMILES | Ki (D(2) dopamine receptor [1]) [µM] | Ki (D(3) dopamine receptor) [µM] | Ki (D(4) dopamine receptor) [µM] | IC50 (D(2) dopamine receptor [2]) [µM] | Ki [3] [µM] | Ki [4] [µM] | Ki [5] [µM] | t1/2 ([6]; microsomes, 10 µM) [h] | remaining at 1 h, 10 µM [7] [%] | remaining at 1 h, 10 µM [8] [%] | Activity [9] | Activity [10] | half-life at 10 µM [6] [h] | remaining at 70 min, 10 µM [11] [%] | Activity [12]
1 | [O-][S+](CCN1CCN(CC(O)Cc2ccccc2)CC1)C(c1ccc(F)cc1)c1ccc(F)cc1 (configuration not stated) | 0.0786 | 0.652 | 1.75 | > 10 | 0.097 | 0.0065 | 0.012 | 0.217 | > 95 | 4 | Non-Toxic | Dose-dependent effect |  |  | 
2 | CC(O)CN1CCN(CCSC(c2ccc(F)cc2)c2ccc(F)cc2)CC1 (configuration not stated) | 0.693 | 0.424 | 6.3 | > 10 | 0.267 | 0.101 | 0.2 |  | > 95 |  |  |  | 1 | 50 | 
3 | COC(=O)[C@H]1[C@@H](OC(=O)c2ccccc2)C[C@@H]2CC[C@H]1N2C [COCAINE] |  |  |  |  |  |  |  |  |  |  |  |  |  |  | Dose-dependent effect
4 | CC(O)CN1CCN(CC[S+]([O-])C(c2ccc(F)cc2)c2ccc(F)cc2)CC1 (configuration not stated) | 0.298 | 0.48 | 3.82 | > 10 | 9.17 | 1.2 |  |  | > 95 |  |  |  | 1 | 50 | 
